{"source": "paper PMC6894423", "about": "(Journal of molecular and cellular cardiology, 2019)", "key": {"mAb TnI-1": {"test_system": "mAb TnI-1", "assay": "Competitive ELISA affinity titration against mAb TnI-1", "format": "binding", "details": "compared with wild type at ~0.1 μM (Figure 8)", "procedure,_shortened": "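Wells coated overnight at 4°C with purified bovine cardiac TnI in pH 7.0 PIPES/KCl/MgCl2 buffer, then blocked with 1% BSA. mAb TnI-1 was added at a preset sub-maximal level together with serial dilutions of biologically or chemically made peptide. Detection used HRP anti-mouse IgG and H2O2-ABTS, read at 420 nm every 5 min for 30 min. Triplicate wells; each assay repeated.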"}, "[1]": {"test_system": "skinned rat ventricular papillary muscle", "assay": "Force-pCa contractility of skinned rat ventricular papillary muscle", "format": "cell-based", "details": "20 μM peptide, 15°C", "procedure,_shortened": "(§1)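 Left ventricular papillary muscle was cryosectioned at 35 μm, cut into 140–150 μm strips and stored at −20°C in glycerol relaxing buffer. Strips were clip-mounted, skinned 20 min in 1% Triton X-100 and set to sarcomere length 2.0 or 2.3 μm. Isometric force was read at pCa 6.5–4.5 at 15°C, then repeated with 20 μM peptide. Curves were Hill-fitted and compared by paired t-test.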"}, "[2]": {"test_system": "skinned mouse ventricular papillary muscle", "assay": "Force-pCa contractility of skinned mouse ventricular papillary muscle", "format": "cell-based", "details": "20 μM peptide, 15°C", "procedure,_shortened": "as §1"}, "[3]": {"test_system": "skinned mouse EDL muscle fibers", "assay": "Force-pCa contractility of skinned mouse EDL muscle fibers", "format": "cell-based", "details": "20 μM peptide; sarcomere length 2.7 μm; 15°C; N = 4", "procedure,_shortened": "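Whole EDL from adult C57BL/6 mice was split along the fibres in relaxing buffer and stored at −20°C in 50% glycerol buffer. Fibres were mounted on T-clips, further skinned 20 min in 1% Triton X-100 and set to sarcomere length 2.7 μm. Force was read at pCa 6.5–4.5 at 15°C, before and after adding 20 μM peptide; curves were Hill-fitted.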"}, "[4]": {"target": "bovine cardiac α-tropomyosin (bovine, UniProt Q5KR49 1-284)", "assay": "ELISA"}}, "note": "Entries after “also recorded” stand apart in the source; their conditions may differ.", "data": [{"molecule": "HcTnI-C27-H: R192H mutant of the C-terminal 27 amino acid peptide of human cardiac TnI (ENREVGDWHKNIDALSGMEGRKKKFES; left off: Tx3 metal-binding tag, N-terminal, cleaved | SUMO, N-terminal, cleaved)", "values": [{"measurement": "Effect on competition for mAb TnI-1 compared with wild type peptide", "setting": "mAb TnI-1", "value": "only minimum effect"}]}, {"molecule": "HcTnI-C27: C-terminal 27 amino acid peptide of human cardiac TnI (ENREVGDWRKNIDALSGMEGRKKKFES; left off: Tx3 metal-binding tag, N-terminal, cleaved | SUMO, N-terminal, cleaved)", "values": [{"measurement": "Effect on Ca^2+-sensitization by increasing sarcomere length, rat", "setting": "[1]; SL increased from 2.0 μm to 2.3 μm", "value": "completely diminishing the Ca^2+-sensitization effect; also recorded: diminished the Ca^2+-sensitization effect"}, {"measurement": "Effect on cooperativity (n), rat, SL 2.0 μm", "setting": "[1]; sarcomere length 2.0 μm, pH 7.0, N = 4", "value": "small effect on lowering pCa50 and cooperativity"}, {"measurement": "Effect on cooperativity (n), rat, SL 2.3 μm", "setting": "[1]; sarcomere length 2.3 μm, pH 7.0, n = 3", "value": "significantly decreased Ca^2+ sensitivity and cooperativity (n)"}, {"measurement": "Effect on force-pCa curves, mouse cardiac, both sarcomere lengths", "setting": "[2]; SL 2.0 μm and 2.3 μm", "value": "right-shifts of the force-pCa curves"}, {"measurement": "Effect on Ca^2+-sensitivity (force-pCa curve), mouse cardiac, SL 2.0 μm", "setting": "[2]; sarcomere length 2.0 μm, N = 3", "value": "more obvious at sarcomere length of 2.0 μm in the activated state; also recorded: decreased Ca^2+-sensitivity"}, {"measurement": "Effect on cooperativity (n), mouse cardiac, SL 2.0 μm", "setting": "[2]; sarcomere length 2.0 μm, N = 3", "value": "significantly lowered cooperativity"}, {"measurement": "Effect on Ca^2+-sensitivity (force-pCa curve), mouse cardiac, SL 2.3 μm", "setting": "[2]; sarcomere length 2.3 μm, n = 4", "value": "decreased Ca^2+-sensitivity"}, {"measurement": "Effect on myofilament Ca^2+ sensitivity, mouse EDL", "setting": "[3]", "value": "myofilament Ca^2+-desensitization effect predominantly in the activated state; also recorded: decreases in myofilament Ca^2+ sensitivity in the activated state at higher Ca^2+ concentrations"}, {"measurement": "Maximum force production, mouse EDL", "setting": "[3]", "value": "without change of maximum force production"}]}, {"molecule": "ENREVGDWRKNIDALSGMEGRKKKFES (peptide, UniProt P19429 184-210, looked up)", "note": "[C-terminal 27 amino acid peptide of human cardiac TnI (HcTnI-C27), free peptide]", "values": [{"measurement": "binding result", "setting": "[4]", "value": "binds"}]}]}
